From ChEMBL document CHEMBL1123468, “Synthesis and antiviral activity of (E)-5-(2-bromovinyl)uracil and (E)-5-(2-bromovinyl)uridine” (1986)
Converted amounts (≈) assume the structure as drawn. “And” between values parts separate entries of the source, which are not always exact repeats. Equal values may be shown once.

Tests used:
[1] = The concentration required to reduce the cytopathogenicity of HSV-1 (KOS) in PRK cell culture by 50% in presence of 100 ug/mL concentrations of 6-aminothymine; format: functional; settings: Oryctolagus cuniculus
Procedure, shortened: (§1)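 The cells were primary rabbit kidney (PRK) cultures infected with HSV-1 strain KOS, with 6-aminothymine co-present in the medium. The value is the minimum inhibitory concentration that reduces viral cytopathogenicity by 50%, using the previously described cytopathogenicity inhibition method.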

HeLa [2] = assay: The concentration required to reduce the cytopathogenicity of HSV-1 (KOS) in HeLa cell culture by 50% in presence of 100 ug/mL concentrations of 6-aminothymine; format: functional; settings: Homo sapiens
E6SM [3] = assay: The concentration required to reduce the cytopathogenicity of HSV-1 (KOS) in E6SM cell culture by 50% in presence of 100 ug/ml concentrations of 6-aminothymine; format: functional; settings: Homo sapiens
Procedure, shortened: (§2)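 E6SM cells infected with HSV-1 (KOS), with 6-aminothymine or benzylacyclouridine added to the medium at the stated concentration. The value is the minimum concentration that reduces viral cytopathogenicity by 50%.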

HeLa [4] = assay: The concentration required to reduce the cytopathogenicity of HSV-1 (KOS) in HeLa cell culture by 50% in presence of 20 ug/mL concentrations of 6-aminothymine; format: functional; settings: Homo sapiens
E6SM [5] = assay: The concentration required to reduce the cytopathogenicity of HSV-1 (KOS) in E6SM cell culture by 50% in presence of 20 ug/mL concentrations of 6-aminothymine; format: functional; settings: Homo sapiens; procedure, shortened: as §2
E6SM [6] = assay: The compound was tested for its antiviral activity against vesicular stomatitis virus in E6SM cell culture; format: functional; settings: Homo sapiens
Procedure, shortened: (§3)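 Virus-induced cytopathogenicity in cell culture, scored microscopically. The value is the minimum concentration that cuts viral cytopathogenicity by 50%. Normal cell morphology was also checked microscopically at up to 400 μg/mL.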

[7] = The concentration required to reduce the cytopathogenicity of HSV-1 (KOS) in PRK cell culture by 50% in presence of 4 ug/mL concentrations of 6-aminothymine; format: functional; settings: Oryctolagus cuniculus; procedure, shortened: as §1
E6SM [8] = assay: The concentration required to reduce the cytopathogenicity of HSV-1 (KOS) in E6SM cell culture by 50% in presence of 10 ug/mL of Urd; format: functional; settings: Homo sapiens
Procedure, shortened: (§4)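 E6SM cells infected with HSV-1 (KOS), with Urd or dUrd added alone or together with 6-aminothymine (50 μg/mL). The value is the minimum concentration that reduces viral cytopathogenicity by 50%.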

E6SM [9] = assay: The concentration required to reduce the cytopathogenicity of HSV-1 (KOS) in E6SM cell culture by 50% in presence of 0 ug/mL concentrations of 6-aminothymine; format: functional; settings: Homo sapiens; procedure, shortened: as §2
[10] = The concentration required to reduce the cytopathogenicity of HSV-1 (KOS) in PRK cell culture by 50% in presence of 20 ug/mL concentrations of 6-aminothymine; format: functional; settings: Oryctolagus cuniculus; procedure, shortened: as §1
HSF (VGS) = assay: The compound was tested for its antiviral activity against HSV-1 (KOS) virus in HSF (VGS) cell line; format: functional; settings: Homo sapiens; procedure, shortened: as §3
E6SM [11] = assay: The concentration required to reduce the cytopathogenicity of HSV-1 (KOS) in E6SM cell culture by 50% in presence of 10 ug/mL concentrations of benzylacyclouridine; format: functional, Homo sapiens; procedure, shortened: as §2
HeLa [12] = assay: The concentration required to reduce the cytopathogenicity of HSV-1 (KOS) in HeLa cell culture by 50% in presence of 4 ug/mL concentrations of 6-aminothymine; format: functional; settings: Homo sapiens
E6SM [13] = assay: The concentration required to reduce the cytopathogenicity of HSV-1 (KOS) in E6SM cell culture by 50% in presence of 0 ug/mL concentrations of benzylacyclouridine; format: functional; settings: Homo sapiens; procedure, shortened: as §2
E6SM [14] = assay: The concentration required to reduce the cytopathogenicity of HSV-1 (KOS) in E6SM cell culture by 50% in presence of 100 ug/mL of dUrd and 50 ug/mL of 6-aminothymine; format: functional; settings: Homo sapiens; procedure, shortened: as §4
M21 = assay: The compound was tested for its antiviral activity against HSV-1 (KOS) virus M-21 (GM137) cell line; format: functional; settings: Homo sapiens; procedure, shortened: as §3
E6SM [15] = assay: The concentration required to reduce the cytopathogenicity of HSV-1 (KOS) in E6SM cell culture by 50% in presence of 300 ug/mL dThd; format: functional; settings: Homo sapiens
Procedure, shortened: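 Thymidine (dThd) was added to the E6SM culture medium alongside the test compound, and cells were infected with HSV-1 strain KOS. The endpoint is the minimum inhibitory concentration that reduces viral cytopathogenicity by 50%. The cytopathogenicity inhibition procedure follows the earlier-described method.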

E6SM [16] = assay: The concentration required to reduce the cytopathogenicity of HSV-1 (KOS) in E6SM cell culture by 50% in presence of 4 ug/mL concentrations of 6-aminothymine; format: functional; settings: Homo sapiens
Procedure, shortened: (§5)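 E6SM cultures were infected with HSV-1 strain KOS. 6-Aminothymine or benzylacyclouridine was present in the medium together with the test compound. The value is the minimum concentration giving 50% reduction of viral cytopathogenicity, scored by the earlier-described cytopathogenicity inhibition procedure.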

[17] = The concentration required to reduce the cytopathogenicity of HSV-1 (KOS) in PRK cell culture 0 ug/mL specified concentrations of 6-aminothymine; format: functional; settings: Oryctolagus cuniculus
E6SM [18] = assay: The compound was tested for its antiviral activity against HSV-1 (KOS) virus in E6SM cell culture; format: functional; settings: Homo sapiens; procedure, shortened: as §3
E6SM [19] = assay: The concentration required to reduce the cytopathogenicity of HSV-1 (KOS) in E6SM cell culture by 50% in presence of 3 ug/mL dThd; format: functional; settings: Homo sapiens
Procedure, shortened: (§6)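 E6SM cells infected with HSV-1 (KOS), with dThd added to the culture medium at the stated concentration. The value is the minimum concentration that reduces viral cytopathogenicity by 50%.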

HeLa [20] = assay: The concentration required to reduce the cytopathogenicity of HSV-1 (KOS) in HeLa cell culture by 50% in presence of 0 ug/mL concentrations of 6-aminothymine; format: functional; settings: Homo sapiens
HeLa [21] = assay: The concentration required to reduce the cytopathogenicity of HSV-1 (KOS) in HeLa cell culture by 50% in presence of specified concentrations of 6-aminothymine; format: functional, Homo sapiens
E6SM [22] = assay: The concentration required to reduce the cytopathogenicity of HSV-1 (KOS) in E6SM cell culture by 50% in presence 0 ug/mL of 50 ug/mL of 6-aminothymine; format: functional; settings: Homo sapiens; procedure, shortened: as §2
E6SM [23] = assay: The concentration required to reduce the cytopathogenicity of HSV-1 (KOS) in E6SM cell culture by 50% in presence of specified concentrations of 6-aminothymine; format: functional; settings: Homo sapiens; procedure, shortened: as §5
E6SM [24] = assay: The concentration required to reduce the cytopathogenicity of HSV-1 (KOS) in E6SM cell culture by 50% in absence of dThd; format: functional; settings: Homo sapiens; procedure, shortened: as §6
E6SM [25] = assay: The concentration required to reduce the cytopathogenicity of HSV-1 (KOS) in E6SM cell culture by 50% in presence of specified concentrations of benzylacyclouridine; format: functional, Homo sapiens; procedure, shortened: as §5
[26] = The concentration required to reduce the cytopathogenicity of HSV-1 (KOS) in PRK cell culture by 50% in presence of specified concentrations of 6-aminothymine; format: functional, Oryctolagus cuniculus; procedure, shortened: as §1

## Oc1ncc(/C=C/Br)c(O)n1
[1]
  MIC50: > 400 mg/L
HeLa [2]
  MIC50: > 200 mg/L
E6SM [3]
  MIC50: > 400 mg/L
HeLa [4]
  MIC50: > 200 mg/L
E6SM [5]
  MIC50: > 400 mg/L
E6SM [6]
  MIC50: > 400 mg/L
[7]
  MIC50: > 400 mg/L
E6SM [8]
  MIC50: 7 mg/L
E6SM [9]
  MIC50: 7 mg/L
[10]
  MIC50: > 400 mg/L
HSF (VGS)
  MIC50: 7 mg/L (≈ 32.3 µM)
E6SM [11]
  MIC50: 4 mg/L
E6SM [11]; Homo sapiens, read-out: MIC50
  MIC50: 4 mg/L
HeLa [12]
  MIC50: > 200 mg/L
E6SM [13]
  MIC50: 4 mg/L
E6SM [14]
  MIC50: 7 mg/L
M21
  MIC50: 1 mg/L (≈ 4.61 µM)
E6SM [15]
  MIC50: > 400 mg/L
E6SM [16]
  MIC50: > 400 mg/L
[17]
  MIC50: > 400 mg/L
E6SM [18]
  MIC50: 7 mg/L (≈ 32.3 µM)
E6SM [19]
  MIC50: 4 mg/L
HeLa [20]
  MIC50: 2 mg/L

## O=c1[nH]c(=O)n([C@H]2C[C@H](O)[C@@H](CO)O2)cc1/C=C/Br [BRIVUDINE]
HeLa [21]
  MIC50: 0.01 mg/L and 0.02 mg/L
HeLa [21]; Homo sapiens, read-out: MIC50
  MIC50: 0.01 mg/L
E6SM [22]
  MIC50: 0.02 mg/L (≈ 0.06 µM)
E6SM [23]
  MIC50: 0.02 mg/L
E6SM [24]
  MIC50: 0.02 mg/L (≈ 0.06 µM)
E6SM [25]
  MIC50: 0.02 mg/L
E6SM [25]; Homo sapiens, read-out: MIC50
  MIC50: 0.04 mg/L
E6SM [6]
  MIC50: > 400 mg/L
E6SM [8]
  MIC50: 0.04 mg/L
[26]
  MIC50: 0.01 mg/L
[26]; Oryctolagus cuniculus, read-out: MIC50
  MIC50: 0.01 mg/L
HSF (VGS)
  MIC50: 0.04 mg/L (≈ 0.12 µM)
E6SM [14]
  MIC50: 0.2 mg/L
E6SM [15]
  MIC50: > 400 mg/L
E6SM [18]
  MIC50: 0.02 mg/L (≈ 0.06 µM)
E6SM [19]
  MIC50: 0.02 mg/L
